Calls of active or inactive are those of the source. No cut-off for these calls is given here.
Tests used:
[1] = target: T1, Metabotropic glutamate receptor 5 (Rattus norvegicus, UniProt P31424); experiment: Displacement of [3H]methoxyPEPy from rat mGluR5 expressed in HEK293 cells; type: cell-based
Method in brief: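 Membranes from stable HEK cells expressing rat mGluR5a, resuspended in 50 mM Tris HCl/0.9% saline, pH 7.4. Final: 2 nM [3H]methoxyPEPy, 0.1 mg protein/mL, 0.13% DMSO, triplicate; 60 min at room temperature with shaking. Filtration onto GF/B filters, scintillation counting. Nonspecific binding with 5 µM MPEP. Ki derived from IC50 by nonlinear fit; mean ± SEM of three experiments.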

[2] = target: T1, Metabotropic glutamate receptor 5; experiment: (§1) Activity at mGluR5 assessed as potentiation of glutamate-induced calcium flux in rat astrocytes; type: functional, cell-based
Method in brief: (§2)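 Cortical astrocytes from 2-4-day-old Sprague Dawley rats, grown 1 week in DMEM/10% FBS/2 mM glutamine/20 mM HEPES at 37 °C, 5% CO2, then plated on poly-D-lysine. Dye-loaded 1 h at 37 °C; HBSS with 20 mM HEPES, 2.5 mM probenecid, pH 7.4.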

[3] = target: Metabotropic glutamate receptor 5 (Rattus norvegicus) (UniProt P31424); experiment: as §1; type: functional, cell-based; method in brief: as §2
Chain of Metabotropic glutamate receptor 5 (Rattus norvegicus) (P31424 21-1203 limits assumed): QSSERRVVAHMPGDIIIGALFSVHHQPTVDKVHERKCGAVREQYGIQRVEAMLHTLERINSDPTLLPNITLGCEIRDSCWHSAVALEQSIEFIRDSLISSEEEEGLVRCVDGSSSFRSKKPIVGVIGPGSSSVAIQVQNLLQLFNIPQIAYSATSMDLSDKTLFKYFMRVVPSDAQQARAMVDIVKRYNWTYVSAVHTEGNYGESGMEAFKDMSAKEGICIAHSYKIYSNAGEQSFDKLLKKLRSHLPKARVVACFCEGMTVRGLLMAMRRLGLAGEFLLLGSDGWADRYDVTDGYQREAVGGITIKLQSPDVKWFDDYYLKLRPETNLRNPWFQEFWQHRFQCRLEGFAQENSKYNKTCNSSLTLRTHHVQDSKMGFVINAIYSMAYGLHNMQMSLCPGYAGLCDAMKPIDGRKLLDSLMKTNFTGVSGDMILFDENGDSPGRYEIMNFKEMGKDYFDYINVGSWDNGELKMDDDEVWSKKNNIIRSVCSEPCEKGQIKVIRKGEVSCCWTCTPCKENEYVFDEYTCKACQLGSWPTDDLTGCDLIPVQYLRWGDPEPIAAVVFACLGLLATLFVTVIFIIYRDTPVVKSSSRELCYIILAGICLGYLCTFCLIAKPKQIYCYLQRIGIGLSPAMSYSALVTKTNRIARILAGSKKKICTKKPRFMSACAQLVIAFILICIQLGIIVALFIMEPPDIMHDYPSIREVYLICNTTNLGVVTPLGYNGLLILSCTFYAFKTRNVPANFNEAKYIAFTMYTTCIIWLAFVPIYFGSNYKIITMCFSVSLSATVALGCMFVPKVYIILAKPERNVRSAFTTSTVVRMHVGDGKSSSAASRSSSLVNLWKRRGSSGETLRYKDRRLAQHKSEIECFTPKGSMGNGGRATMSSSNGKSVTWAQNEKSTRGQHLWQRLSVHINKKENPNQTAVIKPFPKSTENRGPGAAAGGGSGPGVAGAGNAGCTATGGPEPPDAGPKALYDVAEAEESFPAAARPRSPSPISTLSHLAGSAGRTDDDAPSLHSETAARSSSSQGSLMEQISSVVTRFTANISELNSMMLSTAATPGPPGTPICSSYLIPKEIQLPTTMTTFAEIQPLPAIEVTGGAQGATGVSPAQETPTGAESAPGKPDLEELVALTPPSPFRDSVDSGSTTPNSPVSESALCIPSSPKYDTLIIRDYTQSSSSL

T1 sequence (P31424 whole entry): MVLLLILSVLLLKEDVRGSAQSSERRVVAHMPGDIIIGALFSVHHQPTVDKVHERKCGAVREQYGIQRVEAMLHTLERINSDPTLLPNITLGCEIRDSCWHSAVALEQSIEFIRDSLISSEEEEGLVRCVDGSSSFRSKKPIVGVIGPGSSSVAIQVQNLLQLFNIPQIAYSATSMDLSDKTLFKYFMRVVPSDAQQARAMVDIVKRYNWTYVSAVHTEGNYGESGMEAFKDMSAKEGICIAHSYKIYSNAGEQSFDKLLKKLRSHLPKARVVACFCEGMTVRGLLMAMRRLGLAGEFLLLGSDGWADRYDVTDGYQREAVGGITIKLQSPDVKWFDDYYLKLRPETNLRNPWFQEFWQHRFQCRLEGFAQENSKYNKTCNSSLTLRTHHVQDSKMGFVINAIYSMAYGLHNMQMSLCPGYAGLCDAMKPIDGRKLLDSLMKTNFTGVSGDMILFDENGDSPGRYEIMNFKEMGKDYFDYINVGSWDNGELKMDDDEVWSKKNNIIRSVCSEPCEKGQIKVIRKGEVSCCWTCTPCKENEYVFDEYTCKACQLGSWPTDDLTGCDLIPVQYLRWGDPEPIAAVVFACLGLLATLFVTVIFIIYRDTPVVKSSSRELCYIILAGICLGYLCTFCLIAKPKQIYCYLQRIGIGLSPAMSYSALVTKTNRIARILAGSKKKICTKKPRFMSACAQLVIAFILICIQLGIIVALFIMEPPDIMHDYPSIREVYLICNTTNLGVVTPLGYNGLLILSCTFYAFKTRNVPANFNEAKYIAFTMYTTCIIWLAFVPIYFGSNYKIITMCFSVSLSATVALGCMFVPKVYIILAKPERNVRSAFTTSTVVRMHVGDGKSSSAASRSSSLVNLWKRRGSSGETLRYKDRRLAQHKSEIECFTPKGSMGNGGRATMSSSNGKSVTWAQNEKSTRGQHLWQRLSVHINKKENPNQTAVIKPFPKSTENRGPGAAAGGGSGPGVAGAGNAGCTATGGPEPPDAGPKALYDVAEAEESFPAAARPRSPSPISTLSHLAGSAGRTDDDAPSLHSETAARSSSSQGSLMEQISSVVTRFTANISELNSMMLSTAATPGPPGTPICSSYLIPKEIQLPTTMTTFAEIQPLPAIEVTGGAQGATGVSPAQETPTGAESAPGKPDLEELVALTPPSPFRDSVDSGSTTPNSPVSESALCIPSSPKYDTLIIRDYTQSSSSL

O=C(Nc1cc(-c2ccccc2)nn1-c1ccccc1)c1ccc(Cl)c(Cl)c1
Ki [1]: 160 nM | EC50 [2]: 13 nM

Cc1ccc(C(=O)Nc2cc(-c3ccccc3)nn2-c2ccccc2)cc1
Ki [1]: 780 nM | EC50 [2]: 64 nM

O=C(Nc1cc(-c2ccccc2)nn1-c1ccccc1F)c1ccc([N+](=O)[O-])cc1
Ki [1]: 160 nM | EC50 [2]: 9.6 nM

O=C(CC1CCCC1)Nc1cc(-c2ccccc2)nn1-c1ccccc1
Ki [1]: > 10000 nM | EC50 [2]: 350 nM

O=C(Nc1cc(-c2ccccc2)nn1-c1ccccc1Cl)c1ccc([N+](=O)[O-])cc1
Ki [1]: 110 nM | EC50 [2]: 40 nM

O=C(/C=C/c1ccc([N+](=O)[O-])cc1)Nc1cc(-c2ccccc2)nn1-c1ccccc1
Ki [1]: 1810 nM | EC50 [2]: 560 nM

O=C(Nc1cc(-c2ccccc2)nn1-c1ccccc1Cl)c1ccccc1
Ki [1]: 500 nM | EC50 [2]: 62 nM

O=C(Nc1cc(-c2ccccc2)nn1-c1ccccc1Br)c1ccccc1
Ki [1]: 2600 nM | EC50 [2]: 200 nM

O=C(Nc1cc(-c2ccccc2)nn1-c1ccccc1)C1CCCCC1
Ki [1]: 10100 nM | EC50 [2]: > 10000 nM

O=C(Nc1c(-c2ccccc2)cnn1-c1ccccc1)c1ccc([N+](=O)[O-])cc1
Ki [1]: > 10000 nM | EC50 [2]: > 10000 nM

O=C(Nc1cc(-c2ccccc2)nn1-c1ccccc1)C1CCCC1
Ki [1]: 11600 nM | EC50 [2]: 3410 nM

O=C(Nc1cc(-c2ccccc2)nn1-c1ccccc1)c1ccccc1[N+](=O)[O-]
Ki [1]: > 10000 nM | EC50 [2]: > 10000 nM

N#Cc1ccc(C(=O)Nc2cc(-c3ccccc3)nn2-c2ccccc2)cc1
Ki [1]: 1560 nM | EC50 [2]: 75 nM

O=C(Nc1cc(-c2ccccc2Cl)nn1-c1ccccc1)c1ccccc1
Ki [1]: > 10000 nM | EC50 [2]: 2290 nM

O=C(Nc1cc(-c2ccccc2)nn1-c1ccccc1Br)c1ccc([N+](=O)[O-])cc1
Ki [1]: 120 nM | EC50 [2]: 61 nM

COc1cc(OC)cc(C(=O)Nc2cc(-c3ccccc3)nn2-c2ccccc2)c1
Ki [1]: > 10000 nM | EC50 [2]: 2040 nM

O=C(Nc1cc(-c2ccccc2)nn1-c1ccccc1)c1ccc([N+](=O)[O-])cc1
Ki [1]: 250 nM | EC50 [2]: 10.7 nM

O=C(Nc1cc(-c2ccccc2)nn1-c1ccccc1)C1=CCCCC1
Ki [1]: 4470 nM | EC50 [2]: 3300 nM

N#Cc1cccc(C(=O)Nc2cn(-c3ccccc3)nc2-c2ccccc2)c1
Ki [1]: > 10000 nM | EC50 [2]: > 10000 nM

O=C(Nc1c(-c2ccccc2)cnn1-c1ccccc1)c1ccccc1
Ki [1]: 1170 nM | Activity ([3]; filed as antagonist): Antagonist

COc1ccc(C(=O)Nc2cc(-c3ccccc3)nn2-c2ccccc2)cc1
Ki [1]: 420 nM | EC50 [2]: 54 nM

O=C(Nc1c(-c2ccccc2)nc2ccccn12)c1ccccc1
Ki [1]: 3920 nM | Activity ([3]; filed as antagonist): Antagonist

COc1cccc(-n2nc(-c3ccccc3)cc2NC(=O)c2ccccc2)c1
Ki [1]: 2100 nM | EC50 [2]: 570 nM

N#Cc1ccc(C(=O)/N=c2\cc(-c3ccccc3)n(C(=O)c3ccc(C#N)cc3)n2-c2ccccc2)cc1
Ki [1]: 5230 nM | EC50 [2]: 43 nM

Cc1ccc(C(=O)Nc2cc(-c3ccccc3)nn2-c2ccccc2)cn1
Ki [1]: 3480 nM | EC50 [2]: 280 nM

O=C(Nc1cn(-c2ccccc2)nc1-c1ccccc1)c1ccccc1
Ki [1]: > 10000 nM | EC50 [2]: > 10000 nM

O=C(Nc1cc(-c2ccccc2)nn1-c1ccccc1)c1cccc([N+](=O)[O-])c1
Ki [1]: 2220 nM | EC50 [2]: 39 nM

O=C(Nc1cc(-c2ccccc2)nn1-c1ccccc1)c1cccc(C(F)(F)F)c1
Ki [1]: 1650 nM | EC50 [2]: 228 nM

O=C(Nc1cc(-c2ccccc2)nn1-c1ccccn1)c1ccccc1
Ki [1]: > 10000 nM | Activity [3]: inactive

O=C(c1ccc(F)cc1)N1CCC[C@H](c2nc(-c3ccc(F)cc3)no2)C1
EC50 [2]: 170 nM

O=C(Nc1cc(-c2ccccc2)nn1-c1ccccc1)c1ccccc1
Ki [1]: 4180 nM | EC50 [2]: 203 nM

COc1cccc(C(=O)Nc2cc(-c3ccccc3)nn2-c2ccccc2)c1
Ki [1]: 1290 nM | EC50 [2]: 102 nM

O=C(Nc1cn(-c2ccccc2)nc1-c1ccccc1)c1ccc([N+](=O)[O-])cc1
Ki [1]: > 10000 nM | EC50 [2]: > 10000 nM

N#Cc1cccc(C(=O)Nc2c(-c3ccccc3)nc3ccccn23)c1
Ki [1]: 1990 nM | Activity ([3]; filed as antagonist): Antagonist

O=C(O)c1ccc(C(=O)Nc2cc(-c3ccccc3)nn2-c2ccccc2)cc1
Ki [1]: > 10000 nM | Activity [3]: inactive

N#Cc1cccc(-n2nc(-c3ccccc3)cc2NC(=O)c2ccccc2)c1
Ki [1]: > 10000 nM | EC50 [2]: 117 nM

COc1cccc(-c2cc(NC(=O)c3ccccc3)n(-c3ccccc3)n2)c1
Ki [1]: 3200 nM | EC50 [2]: 600 nM

O=C(Nc1cc(-c2ccccc2)nn1-c1ccccc1Br)c1cccc([N+](=O)[O-])c1
Ki [1]: 230 nM | EC50 [2]: 68 nM

N#Cc1ccc(C(=O)N(C(=O)c2ccc(C#N)cc2)c2cc(-c3ccccc3)nn2-c2ccccc2)cc1
Ki [1]: 3050 nM | EC50 [2]: 340 nM

O=C(Nc1cc(-c2ccccc2)nn1-c1ccccc1)c1ccncc1
Ki [1]: > 10000 nM | EC50 [2]: 2500 nM

c1ccc(-c2cn(-c3cc(-c4ccccc4)nn3-c3ccccc3)nn2)cc1
Ki [1]: 5880 nM | EC50 [2]: 2600 nM

O=C(Nc1cc(-c2ccccc2)nn1-c1ccccc1F)c1ccccc1
Ki [1]: 2700 nM | EC50 [2]: 104 nM

N#Cc1cccc(C(=O)Nc2c(-c3ccccc3)cnn2-c2ccccc2)c1
Ki [1]: 1200 nM | Activity ([3]; filed as antagonist): Antagonist

O=C(Nc1cc(-c2ccccc2)nn1-c1ccccc1)c1ccc(C(F)(F)F)cc1
Ki [1]: 990 nM | EC50 [2]: 38 nM

O=C(Nc1cc(-c2ccccc2)nn1-c1ccccc1)c1cc([N+](=O)[O-])cc([N+](=O)[O-])c1
EC50 [2]: 65 nM

COc1ccc(C(=O)Nc2cc(-c3ccccc3)nn2-c2ccccc2)cc1OC
Ki [1]: > 10000 nM | EC50 [2]: 3530 nM

N#Cc1cccc(C(=O)Nc2cc(-c3ccccc3)nn2-c2ccccc2Br)c1
Ki [1]: 230 nM | EC50 [2]: 50 nM

Cc1ccc(C(=O)Nc2cc(-c3ccccc3)nn2-c2ccccc2)cc1C
Ki [1]: 430 nM | EC50 [2]: 20 nM

O=C(Nc1cc(-c2ccccc2)nn1-c1ccccc1)c1ccc(OC(F)(F)F)cc1
Ki [1]: 265 nM | EC50 [2]: 18 nM

NC(=O)c1ccc(C(=O)Nc2cc(-c3ccccc3)nn2-c2ccccc2)cc1
Ki [1]: > 10000 nM | Activity [3]: inactive

O=C(Nc1cc(-c2ccccc2)nn1-c1cccc(Br)c1)c1ccccc1
Ki [1]: > 10000 nM | EC50 [2]: 400 nM

— ChEMBL document CHEMBL1148504, “Substituent effects of N-(1,3-diphenyl-1H-pyrazol-5-yl)benzamides on positive allosteric modulation of the metabotropic glutamate-5 receptor in rat cortical astrocytes” (J Med Chem, 2006)
